The source made the active and inactive calls. The calls are words filed in the database; no cut-off is given here.
Assays:
[1] = biological target: 4-aminobutyrate aminotransferase, mitochondrial (Homo sapiens) (UniProt P80404); assay: Inhibition of GABA-transaminase at 100 uM
Outline: (§1)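 In vitro screen: GABASE incubated with compound in incubation buffer, with GABA-T activity read by a modified colorimetric method.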

[2] = biological target: 4-aminobutyrate aminotransferase, mitochondrial (Homo sapiens) (UniProt P80404); assay: Inhibition of GABA-transaminase at 10 uM; outline: as §1
[3] = biological target: T1, Amine oxidase [flavin-containing] A (Rattus norvegicus, UniProt P21396); assay: Inhibition of rat brain monoamine oxidase A
T1 sequence (P21396 whole entry): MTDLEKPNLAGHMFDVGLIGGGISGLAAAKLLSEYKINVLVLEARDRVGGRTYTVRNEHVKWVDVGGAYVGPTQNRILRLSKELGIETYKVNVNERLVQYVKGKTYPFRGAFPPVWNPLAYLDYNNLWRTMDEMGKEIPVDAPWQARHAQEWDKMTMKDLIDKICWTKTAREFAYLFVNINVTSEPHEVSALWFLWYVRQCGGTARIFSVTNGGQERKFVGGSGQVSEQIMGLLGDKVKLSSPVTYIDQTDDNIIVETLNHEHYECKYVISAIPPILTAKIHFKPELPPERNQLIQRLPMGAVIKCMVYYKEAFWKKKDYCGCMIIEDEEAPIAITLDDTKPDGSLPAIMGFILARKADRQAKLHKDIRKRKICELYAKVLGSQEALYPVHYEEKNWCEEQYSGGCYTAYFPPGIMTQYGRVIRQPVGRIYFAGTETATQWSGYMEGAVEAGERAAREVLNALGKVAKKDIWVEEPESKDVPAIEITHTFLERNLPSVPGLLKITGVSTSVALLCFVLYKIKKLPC

Rattus norvegicus [4] = assay: Ex vivo inhibition of GABA-transaminase in Sprague-Dawley rat whole brain at 30 mg/kg, ip after 6 hrs relative to control; type: functional; details: route intraperitoneal
Outline: (§2)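 Male Sprague–Dawley rats (~300 g) dosed i.p. in corn oil, killed 3, 6 or 12 h later; whole-brain homogenate (5 volumes ice-cold water). GABA-T measured radiochemically: homogenate incubated with radiolabeled GABA in buffer containing pyridoxal phosphate, products isolated with tri-n-octylamine liquid anion exchanger, scintillation counting. Activity as % of vehicle control; N = 4–5 per group.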

Rattus norvegicus [5] = assay: Ex vivo inhibition of GABA-transaminase in Sprague-Dawley rat whole brain at 30 mg/kg, ip after 3 hrs relative to control; type: functional; details: route intraperitoneal; outline: as §2
Rattus norvegicus [6] = assay: Ex vivo inhibition of GABA-transaminase in Sprague-Dawley rat whole brain at 30 mg/kg, ip after 12 hrs relative to control; type: functional; details: route intraperitoneal; outline: as §2
Rattus norvegicus [7] = assay: Ex vivo inhibition of monoamine oxidase A in Sprague-Dawley rat whole brain at 30 mg/kg, ip; type: functional; parameters: dose 30 mg/kg
Outline: (§3)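 Male Sprague–Dawley rats (~300 g) dosed i.p. in corn oil, killed at 3, 6 or 12 h; whole-brain water homogenate diluted in 0.2 M potassium phosphate pH 7.4. Activity as % of vehicle control; N = 3–6 per group.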

Rattus norvegicus [8] = assay: Ex vivo inhibition of monoamine oxidase B in Sprague-Dawley rat whole brain at 30 mg/kg, ip; type: functional; parameters: dose 30 mg/kg; outline: as §3
Rattus norvegicus [9] = assay: Ex vivo increase in brain alanine level in Sprague-Dawley rat whole brain at 30 mg/kg, ip after 3 hrs relative to control; type: functional; details: route intraperitoneal
Outline: (§4)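 Male Sprague–Dawley rats (~300 g) given drug i.p. in corn oil vehicle, killed by decapitation at 3, 6 or 12 h; brains flash-frozen, homogenized in 5 volumes ice-cold water. Homogenate deproteinized in ice-cold methanol, centrifuged, OPA/isobutyryl-L-cysteine derivatized; HPLC with fluorescence detection, C18 column at 30 °C. Expressed as % of vehicle control; N = 3–5 per group.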

Rattus norvegicus [10] = assay: Ex vivo increase in brain GABA level in Sprague-Dawley rat whole brain at 30 mg/kg, ip after 3 hrs relative to control; type: functional; details: route intraperitoneal; outline: as §4
Rattus norvegicus [11] = assay: Ex vivo increase in brain glycine level in Sprague-Dawley rat whole brain at 38.5 mg/kg, ip after 6 hrs relative to control; type: functional; details: route intraperitoneal
Outline: (§5)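 Male rats (~300 g) dosed i.p. in corn oil vehicle, killed by decapitation 3, 6 or 12 h later. Whole brains were flash-frozen, homogenized in 5 volumes ice-cold water, extracted with ice-cold methanol and centrifuged. Amino acids were derivatized with OPA/isobutyryl-L-cysteine and measured by HPLC-fluorescence on a C18 column at 30 °C. Values are % of vehicle control, N = 3–5 per group.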

Rattus norvegicus [12] = assay: Ex vivo increase in brain glycine level in Sprague-Dawley rat whole brain at 38.5 mg/kg, ip after 3 hrs relative to control; type: functional; parameters: dose 38.5 mg/kg; outline: as §5

Sequence of 4-aminobutyrate aminotransferase, mitochondrial (Homo sapiens) (P80404 whole entry): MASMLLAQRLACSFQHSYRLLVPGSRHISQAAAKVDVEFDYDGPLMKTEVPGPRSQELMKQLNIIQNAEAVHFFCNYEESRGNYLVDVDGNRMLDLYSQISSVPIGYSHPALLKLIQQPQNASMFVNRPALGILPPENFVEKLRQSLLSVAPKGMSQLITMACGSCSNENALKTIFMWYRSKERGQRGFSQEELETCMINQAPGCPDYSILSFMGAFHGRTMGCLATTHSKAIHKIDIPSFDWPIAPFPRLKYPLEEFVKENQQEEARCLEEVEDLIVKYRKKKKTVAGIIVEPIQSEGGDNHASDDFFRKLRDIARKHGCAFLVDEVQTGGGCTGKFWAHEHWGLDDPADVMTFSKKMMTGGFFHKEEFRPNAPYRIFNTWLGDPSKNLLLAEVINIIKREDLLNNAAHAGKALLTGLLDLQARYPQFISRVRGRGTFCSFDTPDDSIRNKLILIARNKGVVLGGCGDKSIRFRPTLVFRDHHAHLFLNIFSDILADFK

Activity [1]	Activity [2]	Compound	other results
inactive	inactive	C#CCN(CC#C)/N=C/Cc1ccccc1C(F)(F)F	
inactive	inactive	C#CCN/N=C/Cc1ccc(C(F)(F)F)cc1	
inactive	inactive	C#CCN/N=C/Cc1ccc(OC)cc1	
inactive	inactive	C#CCN(CC#C)/N=C/Cc1ccccc1Cl	
inactive	inactive	C#CCN/N=C/Cc1cccc(Cl)c1	
inactive	inactive	C#CCN(CC#C)/N=C/Cc1ccc(Cl)cc1	
inactive	inactive	C#CCN/N=C/Cc1ccccc1OC	
inactive	inactive	C#CCN/N=C/Cc1ccc(C)cc1	
inactive	inactive	C#CCN/N=C/Cc1cccc(OC)c1	
inactive	inactive	C#CCN/N=C/Cc1ccc(Cl)cc1	
inactive	inactive	C#CCN(CC#C)/N=C/Cc1cccc(OC)c1	

More lines, now with the values behind:

Compound	Activity [1]	Activity [2]	other results
C#CCN/N=C/Cc1ccccc1Cl	inactive	inactive	
C#CCN(CC#C)/N=C/Cc1cccc(F)c1	inactive	inactive	
C#CCN/N=C/Cc1cccc(C)c1	inactive	inactive	
C#CCN/N=C/Cc1ccccc1C(F)(F)F	inactive	inactive	
C#CCN(CC#C)/N=C/Cc1cccc(Cl)c1	inactive	inactive	
C#CCN/N=C/Cc1ccccc1C	inactive	inactive	
C#CCN(CC#C)/N=C/Cc1ccccc1C	inactive	inactive	
NNCCc1ccccc1 [PHENELZINE]			inhibition (INH) [3]: > 95%
C#CCN/N=C/Cc1ccccc1F	inactive	inactive	
C#CCN/N=C/Cc1cccc(C(F)(F)F)c1	inactive	inactive	
C#CCN(CC#C)/N=C/Cc1ccc(C)cc1	inactive	inactive	
C#CCN(CC#C)/N=C/Cc1cccc(C(F)(F)F)c1	inactive	inactive	
C#CCN(CC#C)/N=C/Cc1ccccc1F	inactive	inactive	
C#CCN(CC#C)/N=C/Cc1ccc(OC)cc1	inactive	inactive	
C#CCN/N=C/Cc1cccc(F)c1	inactive	inactive	
N/N=C\Cc1ccccc1			inhibition in vivo at 30 mg/kg (Rattus norvegicus [4]): 66%; inhibition [2]: 10%; inhibition in vivo at 30 mg/kg (Rattus norvegicus [5]): 66%; inhibition in vivo at 30 mg/kg (Rattus norvegicus [6]): 70%; Activity (Rattus norvegicus [7]): inactive; Activity (Rattus norvegicus [8]): inactive; Activity (Rattus norvegicus [9]): 489%; Activity (Rattus norvegicus [10]): 418%
C#CCN(CC#C)/N=C/Cc1ccc(F)cc1	inactive	inactive	
C#CCN/N=C/Cc1ccc(F)cc1	inactive	inactive	
C#CCN(CC#C)/N=C/Cc1cccc(C)c1	inactive	inactive	
C#CCN/N=C/Cc1ccccc1	inactive	inactive	Activity (Rattus norvegicus [11]): 216%; Activity (Rattus norvegicus [12]): Active
C#CCN(CC#C)/N=C/Cc1ccccc1OC	inactive	inactive	
C#CCN(CC#C)/N=C/Cc1ccc(C(F)(F)F)cc1	inactive	inactive	
